SMILES strings stand for the structures. Active and inactive are the calls of the source. The calls are words filed in the database; no cut-off is given here.

What is called IC50 is the point on the concentration scale where inhibition reaches its midpoint.

Assay [1] relates to A549. Kind of assay: Induction of apoptosis in human A549 cells assessed as viable cells at 12 uM after 24 hrs by Annexin-V/PI staining based flow cytometry analysis (reference value: 91.4%). The note with it: A549, 24 h, read-out: Activity. The format is functional. The procedure, abridged: (§1)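 A549 cells seeded overnight at 37 °C, 5% CO2, then exposed to 0, 2, 4, 8 or 12 µM for 24 h (dose series) or 8 µM for 0, 12, 24, 36 h (time series). Harvested, PBS-washed, stained with Annexin V-FITC and PI in binding buffer 15 min at room temperature in the dark, analysed by flow cytometry; three independent experiments.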
A general note: Flow cytometry measures light scatter and fluorescence of single cells or particles in a stream.

Assay [2] deals with A549. The assay is described as follows: Induction of apoptosis in human A549 cells assessed as increase in late apoptotic cells at 4 to 12 uM after 12 hrs by PI-staining based flow cytometric analysis. The format is functional, cell-based. The procedure, abridged: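 JC-1 staining of A549 cells treated for 12 h. CCCP-treated wells, 20 min at 37 °C, served as positive control. Collected cells were incubated with JC-1 solution at 37 °C for 30 min, washed, and analysed by flow cytometry for the fraction with high ΔΨm and for PI-positive cells. Results are mean ± S.E.M. of three replicates.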

The test system of assay [3] is A549. The assay is described as follows: Cell cycle arrest in human A549 cells assessed as accumulation at S phase at 2 uM after 24 hrs by RNAse A/ PI staining based flow cytometric analysis (reference value: 17.23%). The format is functional. The method, boiled down:
(§2)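 A549 cells at 5.0×10^4 per well were grown 12 h at 37 °C. Treatment was 0, 2, 4 or 8 µM for 24 h, or 8 µM for 0, 12, 24 or 36 h. Cells were fixed in 70% ethanol at −20 °C for at least 12 h, then stained in PBS with 0.1 mg/mL RNase A and 5 µg/mL PI. At least 10,000 events per sample were collected by flow cytometry to give G0/G1, S and G2/M percentages.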

For assay [4], the system named is A549. Kind of assay: Induction of apoptosis in human A549 cells incubated for 24 hrs by Annexin-V/PI staining based flow cytometry analysis. The format is functional, cell-based. The procedure, abridged: as §1
Assay [5] addresses T1, Epidermal growth factor receptor (Homo sapiens, UniProt P00533). The assay is described as follows: Inhibition of C-terminal His-tagged N-terminal GST-tagged human EGFR (668 to 1210 residues) expressed in baculovirus infected Sf9 cells after 30 mins in presence of gamma-[32p-ATP] binding assay.
For assay [6], the system named is A549. The assay is described as follows: Induction of apoptosis in human A549 cells assessed as viable cells at 2 uM after 24 hrs by Annexin-V/PI staining based flow cytometry analysis (reference value: 91.4%). Format: functional. As to conditions: A549, 24 h, read-out: Activity. The procedure, abridged:
as §1

In assay [7] the test system is A549. The assay is described as follows: Induction of apoptosis in human A549 cells assessed as necrotic cells after at 12 uM 24 hrs by Annexin-V/PI staining based flow cytometry analysis (reference value: 1.81%). The format is functional. The method, boiled down: as §1
Assay [8] relates to A549. The assay is described as follows: Induction of apoptosis in human A549 cells assessed as low mitochondrial membrane potential at 8 uM after 12 hrs by JC-1 staining-based flow cytometric analysis (reference value: 6.3%). Format: functional.
The test system of assay [9] is A549. Kind of assay: Cell cycle arrest in human A549 cells assessed as accumulation at G2/M phase at 8 uM after 12 hrs by RNAse A/ PI staining based flow cytometric analysis (reference value: 12.65%). Format: functional. The method, boiled down: as §2
The subject of assay [10] is A549. Kind of assay: Antitumor activity against ip dosed human A549 cells xenografted in Balb/c mouse assessed as inhibition of tumor volume by measuring fold reduction at 4 mg/kg, ip administered once every two days for 32 days relative to untreated control. The format is functional. The method, boiled down:
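Female BALB/c nude mice, 5-6 weeks old, injected in the flank with 6×10^6 A549 cells in 0.1 mL ice-cold PBS. After two weeks, tumours averaging 90 mm³ were allocated by volume to 5 groups of n = 8. Drugs in DMSO were given ip once every two days, 16 doses in total; a DMSO vehicle group served as control. Tumour volume (L×S²/2) and body weight were recorded every two days; mice were killed on day 32.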
For orientation: In xenograft studies the graft and the host belong to different species.

Assay [11] deals with A549. Kind of assay: Induction of G2/M cell cycle arrest in human A549 cells assessed as increase in CDK1 expression at 2 to 8 uM by immunoblot analysis. Format: functional, cell-based. The procedure, abridged: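 A549 lysates in RIPA buffer with protease inhibitors were run on SDS-PAGE and blotted to PVDF. Membranes were probed overnight at 4 °C with primary antibody at 1:1000, then secondary antibody at 1:3000-1:5000 for 1 h, and detected by ECL. Band intensity was normalised to GAPDH. Results are mean ± S.E.M. from three independent experiments.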
On the technique in general: A western blot detects proteins with antibodies after separation by electrophoresis.

Assay [12] deals with A549. The assay is described as follows: Induction of apoptosis in human A549 cells assessed as late apoptotic cells at 4 uM after 24 hrs by Annexin-V/PI staining based flow cytometry analysis (reference value: 5.69%). Format: functional.
Assay [13] concerns A549. Kind of assay: Induction of apoptosis in human A549 cells assessed as early apoptotic cells at 8 uM after 12 hrs by Annexin-V/PI staining based flow cytometry analysis (reference value: 2.02%). The format is functional.
Assay [14] concerns A549. The assay is described as follows: Cell cycle arrest in human A549 cells assessed as accumulation at S phase at 8 uM after 36 hrs by RNAse A/ PI staining based flow cytometric analysis (reference value: 19.66%). The format is functional. The method, boiled down:
as §2

The test system of assay [15] is A549. The assay is described as follows: Induction of apoptosis in human A549 cells assessed as necrotic cells after at 8 uM 24 hrs by Annexin-V/PI staining based flow cytometry analysis (reference value: 1.81%). Format: functional. The procedure, abridged:
as §1

Assay [16] deals with A549. Kind of assay: Cell cycle arrest in human A549 cells assessed as accumulation at S phase at 8 uM after 12 hrs by RNAse A/ PI staining based flow cytometric analysis (reference value: 19.66%). Format: functional. The procedure, abridged:
as §2

Assay [17] deals with A549. The assay is described as follows: Antimigratory activity against human A549 cells measured up to 48 hrs by phase contrast microscopic based wound healing assay. The format is functional, cell-based. The method, boiled down: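 A549 monolayer seeded at 2×10^5 cells per cm² overnight, incubated 24 h, then scratched with a micropipette tip. The same cell-free area was imaged by phase-contrast microscopy at 0, 24 and 48 h. Wound area was outlined by image analysis to quantify the reduction in cell-free space; n = 3.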

Assay [18] relates to A549. The assay is described as follows: Cell cycle arrest in human A549 cells assessed as accumulation at G1 phase at 8 uM after 12 hrs by RNAse A/ PI staining based flow cytometric analysis (reference value: 67.69%). Format: functional. The method, boiled down:
as §2

Assay [19] deals with A549. Kind of assay: Cell cycle arrest in human A549 cells assessed as accumulation at S phase at 4 uM after 24 hrs by RNAse A/ PI staining based flow cytometric analysis (reference value: 17.23%). The format is functional. The method, boiled down: as §2
For assay [20], the system named is A549. Kind of assay: Induction of apoptosis in human A549 cells assessed as reduction in caspase-9 expression at 2 to 8 uM after 24 hrs by Western blot analysis. The format is functional, cell-based. The method, boiled down: (§3)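 A549 cells in 6-well plates were lysed in RIPA buffer with protease inhibitors on ice for 30 min and cleared at 4 °C. Protein was quantified by BCA, run on SDS-PAGE and transferred to PVDF. Membranes were blocked with milk, probed with primary antibody (1:1000) overnight at 4 °C, then secondary antibody (1:3000-1:5000) 1 h at RT. Detection by ECL; band densitometry normalised to GAPDH (β-actin also used). Three independent experiments.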

Assay [21] deals with T1, Epidermal growth factor receptor. Kind of assay: Inhibition of EGFR signalling in human A549 cells assessed as reduction in EGFR phosphorylation after 24 hrs by Western blot analysis. The format is cell-based. The procedure, abridged: as §3
Assay [22] concerns A549. The assay is described as follows: Cell cycle arrest in human A549 cells assessed as accumulation at G2/M phase at 2 uM after 24 hrs by RNAse A/ PI staining based flow cytometric analysis (reference value: 9.47%). Format: functional. The procedure, abridged: as §2

T1 sequence (P00533 whole entry, the tested form may be a part): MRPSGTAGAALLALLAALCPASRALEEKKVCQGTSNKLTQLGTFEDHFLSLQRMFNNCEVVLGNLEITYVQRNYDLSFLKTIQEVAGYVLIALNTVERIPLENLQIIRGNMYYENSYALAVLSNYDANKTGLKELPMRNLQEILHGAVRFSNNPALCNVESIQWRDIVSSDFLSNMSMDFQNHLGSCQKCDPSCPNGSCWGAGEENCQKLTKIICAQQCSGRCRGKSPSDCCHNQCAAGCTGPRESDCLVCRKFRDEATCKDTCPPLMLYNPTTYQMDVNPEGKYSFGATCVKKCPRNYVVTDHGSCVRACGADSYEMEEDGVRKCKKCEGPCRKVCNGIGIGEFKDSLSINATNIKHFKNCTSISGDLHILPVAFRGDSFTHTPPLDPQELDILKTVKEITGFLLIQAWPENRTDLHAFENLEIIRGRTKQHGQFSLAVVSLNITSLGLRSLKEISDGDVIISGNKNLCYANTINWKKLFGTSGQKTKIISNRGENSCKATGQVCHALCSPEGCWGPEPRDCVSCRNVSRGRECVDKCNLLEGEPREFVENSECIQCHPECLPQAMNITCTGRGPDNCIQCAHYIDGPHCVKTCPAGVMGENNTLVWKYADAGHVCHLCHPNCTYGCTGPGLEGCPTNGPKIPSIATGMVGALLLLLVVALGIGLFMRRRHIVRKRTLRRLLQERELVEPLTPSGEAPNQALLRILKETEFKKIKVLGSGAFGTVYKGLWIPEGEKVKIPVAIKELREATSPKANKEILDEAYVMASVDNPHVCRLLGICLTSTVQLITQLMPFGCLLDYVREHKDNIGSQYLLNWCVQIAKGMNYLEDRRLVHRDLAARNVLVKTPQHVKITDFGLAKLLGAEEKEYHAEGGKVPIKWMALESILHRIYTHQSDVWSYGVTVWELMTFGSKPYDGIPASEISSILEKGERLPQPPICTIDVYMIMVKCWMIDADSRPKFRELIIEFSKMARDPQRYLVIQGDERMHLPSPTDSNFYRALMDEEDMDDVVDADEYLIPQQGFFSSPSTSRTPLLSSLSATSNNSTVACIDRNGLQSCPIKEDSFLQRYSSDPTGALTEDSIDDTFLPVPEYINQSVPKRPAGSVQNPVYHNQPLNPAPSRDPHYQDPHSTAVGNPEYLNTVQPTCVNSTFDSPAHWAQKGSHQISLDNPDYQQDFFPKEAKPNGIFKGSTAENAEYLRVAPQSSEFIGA

Regarding `CC(C)=CC[C@@H](OC(=O)/C=C\C(=O)c1ccc(F)cc1)C1=CC(=O)c2c(O)ccc(O)c2C1=O`, the viability at 12 µM in the assay on A549 [1] is 15.1%. Also, the outcome with A549 [2] was inactive. Further, the Activity is 22.93% in the assay on A549 [3]; “Dose-dependent effect” with A549 [4]; 4.16% with A549 [7]; 39.3% in the assay on A549 [8]; 19.4% in the assay with A549 [9]; 10.6% in the assay on A549 [12]. Moreover, the Activity in the assay on A549 [13] was found to be 8.92%; with A549 [14] it was 22.57%; in the assay with A549 [15], 3.29%; in the assay on A549 [16] it was 24.72%; with A549 [18], 55.88%; with A549 [19] it was 19.8%. Besides, the Activity with A549 [22] was 15.4%. Moreover, the half-inhibitory concentration (IC50) in assay [5] turned out to be 22.7 nM. In the assay on A549 [6], the viability at 2 µM amounted to 83.7%. Further, in the assay with A549 [10], the “fold change (FC)” value is 6. The outcome in the assay with A549 [11] and with A549 [20] was Active. Besides, the inhibition result (in the assay on A549 [17]; in assay [21]) was “Dose-dependent effect” in each case.

The values above are taken from ChEMBL document CHEMBL4406881, “Design, synthesis and biological evaluation of benzoylacrylic acid shikonin ester derivatives as irreversible dual inhibitors of tubulin and EGFR” (Bioorg Med Chem, 2019).
